The results in this text go back to ChEMBL document CHEMBL4251758, “Small Molecule Inhibition of MicroRNA miR-21 Rescues Chemosensitivity of Renal-Cell Carcinoma to Topotecan” (J Med Chem, 2018).

The subject of series [1] is A498. Kind of series: Induction of apoptosis in human A498 cells assessed as increase in caspase-3/7 activity at 10 uM after 24 hrs by Caspase-Glo 3/7 assay relative to control. Type of series: functional. The essentials: (§1)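 A498 cells, 10,000 per well, treated after overnight attachment for 24 h with DMSO (0.1%), 400 nM topotecan, 10 μM inhibitor, or topotecan plus inhibitor at those levels. Caspase-3/7 activity read by Caspase-Glo 3/7 luminescence and normalized to DMSO. At least three independent experiments; unpaired t test.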

For series [2], the system named is MIA PaCa-2. Kind of series: Cytotoxicity against human MIAPaCa2 cells after 72 hrs by XTT assay. Type of series: functional, cell-based. The conditions noted are these: MIA PaCa-2, 72 h. In a few lines:
(§2)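 Cells seeded at 500 per well, incubated overnight, then exposed to increasing compound concentrations (0.1% DMSO final, DMSO control) in triplicate for 72 h. Activated XTT added; absorbance read at 450 nm with 630 nm background at start and after 4 h at 37 °C, 5% CO2. Change normalized to DMSO as % viability; IC50 from variable-slope sigmoidal fit; three independent measurements.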
On the technique in general: Tetrazolium dyes change colour on reduction, which living cells bring about.

Series [3] can be described thus: Inhibition of miR-122 RNA (unknown origin) transfected in human Huh7-psiCHECK-miR122 cells at 10 uM incubated for 48 hrs by Bright-Glo luciferase reporter gene assay. In general terms: Reporter assays use an easily measured gene product as a stand-in for the process of interest.
Series [4] addresses Luciferin 4-monooxygenase (Photinus pyralis) (UniProt P08659). Kind of series: Inhibition of firefly luciferase activity up to 50 uM.
Series [5] deals with A498. Nature of the series: Inhibition of colony formation of human A498 cells up to 10 uM after 2 weeks by crystal violet staining-based microscopic analysis. Type of series: functional, cell-based. In a few lines:
(§3)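 A498 cells, 10,000 per well, seeded in 0.45% low-melt agarose in DMEM over a 0.7% agarose base layer, containing increasing compound concentrations or DMSO (0.1% final), in triplicate. For combinations, the inhibitor was held at 10 μM. After 2 weeks, colonies were stained with 0.1% crystal violet and imaged by z-stack microscopy. Colony counts were normalized to DMSO; IC50 from sigmoidal fit.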

The test system of series [6] is NIH3T3. Kind of series: Cytotoxicity against mouse NIH/3T3 cells up to 100 uM after 72 hrs by XTT assay. Type of series: cell-based. Particulars: nih3t3, 72 h. In a few lines:
as §2

Series [7] has as its target microRNA 21. Kind of series: Inhibition of miR-21 RNA in human A498 cells assessed as potentiation of topotecan-induced cytotoxicity by measuring topotecan IC50 at 10 uM after 72 hrs by XTT assay (reference value: 1 uM). Type of series: cell-based. The essentials: (§4)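 The chemotherapeutic agent (topotecan) was titrated while the miR-21 inhibitor was held at a fixed concentration, 0.1% DMSO final, in triplicate. Cells were seeded at 500 per well and treated after overnight attachment. After 72 h, XTT was read at 450 nm (630 nm background) at start and after 4 h. Signal normalized to DMSO; IC50 from variable-slope sigmoidal fit.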

Series [8] deals with HeLa. Nature of the series: Effect on mature miR-21 expression levels in human HeLa cells at 10 uM after 48 hrs by qRT-PCR analysis. Type of series: functional, cell-based. The essentials: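 HeLa cells, 150,000 per well, grown overnight and exposed to 10 μM compound or DMSO (1% final) for 48 h at 37 °C. RNA was isolated and 100 ng reverse-transcribed with miR-21 or RNU19 TaqMan RT primers. TaqMan qPCR run for 40 cycles. Triplicate Ct values converted to levels relative to DMSO by the 2−ΔΔCt method.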
On the technique in general: Quantitative PCR measures a nucleic acid by following its amplification.

Series [9] concerns SK-OV-3. Kind of series: Decrease in mature miR-21 expression levels in human SKOV3 cells at 10 uM after 48 hrs by qRT-PCR analysis. Type of series: functional, cell-based.
Series [10] concerns microRNA 21. Kind of series: Inhibition of miR-21 RNA in human A498 cells assessed as potentiation of topotecan-induced apoptosis by measuring increase in caspase-3/7 activity at 10 uM after 24 hrs by Caspase-Glo 3/7 assay relative to topotecan alone. Type of series: cell-based. The essentials:
as §1

Series [11] concerns A498. Nature of the series: Cytotoxicity against human A498 cells after 72 hrs by XTT assay. Type of series: functional, cell-based. Particulars: A498, 72 h. The essentials:
as §2

Series [12] concerns U-87 MG. Nature of the series: Cytotoxicity against human U87 cells after 72 hrs by XTT assay. Type of series: functional, cell-based, U-87MG ATCC. In a few lines: as §2
The nature of series [13]: Inhibition of miR-221 RNA (unknown origin) transfected in human PC3 cells at 10 uM after 48 hrs by Bright-Glo luciferase reporter gene assay. Type of series: cell-based.
Series [14] has as its system A498. Nature of the series: Decrease in mature miR-21 expression levels in human A498 cells at 10 uM after 48 hrs by qRT-PCR analysis. Type of series: functional, cell-based.
The subject of series [15] is MCF7. Nature of the series: Cytotoxicity against human MCF7 cells after 72 hrs by XTT assay. Type of series: functional, cell-based. Particulars: MCF7, 72 h. The essentials:
as §2

Series [16] concerns microRNA 21. Nature of the series: Inhibition of miR-21 RNA in human A498 cells assessed as potentiation of topotecan-induced cytotoxicity by measuring reduction in topotecan IC50 at 10 uM after 72 hrs by XTT assay relative to topotecan alone. Type of series: cell-based. In a few lines:
as §4

Series [17] can be described thus: Stabilization of pre-miR-21 RNA (unknown origin) assessed as increase in melting temperature at 10 uM by UV-spectrophotometric analysis. The essentials:
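Melting-curve analysis of precursor miR-21 RNA run with test compound, with DMSO as the reference condition and tobramycin (10 μM) as a positive control for RNA binding and stabilisation. Read-out is the shift in melting temperature of pre-miR-21 relative to the DMSO sample.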

Series [18] has as its target microRNA 21. Nature of the series: Inhibition of miR-21 RNA in human A498 cells assessed as potentiation of topotecan-induced inhibition of colony formation by measuring topotecan IC50 at 10 uM after 2 weeks by crystal violet staining-based microscopic analysis (reference value: 2 uM). Type of series: cell-based. The essentials:
as §3

The subject of series [19] is microRNA 21. Nature of the series: Inhibition of miR-21 RNA in human HeLa cells harboring miR-21 binding sequence in 3'-UTR of firefly luciferase gene assessed as increase in luciferase expression incubated for 48 hrs by Bright-Glo luciferase reporter gene assay relative to control. Type of series: cell-based. In a few lines: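 HeLa-miR21-Luc stable line (miR-21 site in the firefly luciferase 3′-UTR), 1000 cells per well. Compound or DMSO (0.1% final) added after overnight attachment, in triplicate, for 48 h. Bright-Glo luminescence was normalized to XTT viability (450 nm) and expressed as fold change relative to DMSO. At least three independent experiments.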

Series [20] concerns microRNA 21. Nature of the series: Inhibition of promoter activity of miR-21 RNA (unknown origin) transfected in human HeLa cells at 10 uM after 48 hrs by Bright-Glo luciferase reporter gene assay. Type of series: cell-based. The essentials:
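HeLa cells, 10,000 per well, treated after overnight attachment with 10 μM compound or DMSO (0.1% final) in triplicate for 48 h. Cells were then transfected for 3 h with 100 ng pGL4-miR21P (miR-21 promoter driving firefly luciferase) or empty pGL4.10. Medium was replaced with compound-containing medium for a further 24 h, followed by Bright-Glo luminescence read.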

Series [21] in a line: Inhibition of miR-125b RNA (unknown origin) transfected in human PC3 cells at 10 uM after 48 hrs by Bright-Glo luciferase reporter gene assay. Type of series: cell-based.

Calls of active or inactive are those of the source. The rule behind the calls is not given here. Bounds are passed on as bounds.

Sequence of Luciferin 4-monooxygenase (Photinus pyralis) (P08659 whole entry): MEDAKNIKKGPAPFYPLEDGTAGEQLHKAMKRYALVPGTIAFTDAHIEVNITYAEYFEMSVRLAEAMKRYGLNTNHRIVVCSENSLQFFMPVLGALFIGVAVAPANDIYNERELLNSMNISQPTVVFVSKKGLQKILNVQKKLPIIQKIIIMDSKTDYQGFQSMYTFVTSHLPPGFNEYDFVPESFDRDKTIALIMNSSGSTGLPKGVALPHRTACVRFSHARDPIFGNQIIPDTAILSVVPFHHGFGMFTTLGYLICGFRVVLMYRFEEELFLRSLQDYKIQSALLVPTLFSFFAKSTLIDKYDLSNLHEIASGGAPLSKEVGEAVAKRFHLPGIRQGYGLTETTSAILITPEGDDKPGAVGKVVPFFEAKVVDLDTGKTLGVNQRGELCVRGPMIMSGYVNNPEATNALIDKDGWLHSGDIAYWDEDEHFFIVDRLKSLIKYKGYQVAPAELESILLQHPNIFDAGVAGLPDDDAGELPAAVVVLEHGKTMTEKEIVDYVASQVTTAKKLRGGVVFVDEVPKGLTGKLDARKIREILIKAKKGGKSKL

As to `C#CCOc1ccc(-c2noc(-c3nnn(-c4cccc(/C(C)=N/O)c4)c3N)n2)cc1`, the Activity is 20% in [1] and “Non-Toxic” in [6]. Moreover, the IC50 in [2] is 6.7 µM; in series [7] it was 0.09 µM; in series [11] it was more than 100 µM; in [12], 3.3 µM; in series [15], 4.5 µM; in [18] it was 0.074 µM. Also, the inhibition entry in [3], in series [4], in [5], in series [13], in series [20] and in series [21] was “inactive” throughout. The outcome in series [8], in series [9], in series [14] and in series [17] was inactive. Also, the fold change (FC) stood at 1.6 in series [10], 11 in series [16] and 12.2 in [19].

The term IC50 denotes the midpoint of a concentration-inhibition curve.
